Screening data as filed in PubChem BioAssay.
ASAP1 GAP inh – inhibitors of human ASAP1 ArfGAP activity, primary screen, biochemical, fluorescence polarization; ASAP1-stimulated ARF1 GTP hydrolysis, GDP FP detection; Arf-GAP with SH3 domain, ANK repeat and PH domain-containing protein 1 (Homo sapiens), …; actives 0.19% (n = 360,000); inhibition, % at 16.5 µM; in the data active = inhibition above about 25%
Target sequence (Q9ULH1 325-724 limits assumed): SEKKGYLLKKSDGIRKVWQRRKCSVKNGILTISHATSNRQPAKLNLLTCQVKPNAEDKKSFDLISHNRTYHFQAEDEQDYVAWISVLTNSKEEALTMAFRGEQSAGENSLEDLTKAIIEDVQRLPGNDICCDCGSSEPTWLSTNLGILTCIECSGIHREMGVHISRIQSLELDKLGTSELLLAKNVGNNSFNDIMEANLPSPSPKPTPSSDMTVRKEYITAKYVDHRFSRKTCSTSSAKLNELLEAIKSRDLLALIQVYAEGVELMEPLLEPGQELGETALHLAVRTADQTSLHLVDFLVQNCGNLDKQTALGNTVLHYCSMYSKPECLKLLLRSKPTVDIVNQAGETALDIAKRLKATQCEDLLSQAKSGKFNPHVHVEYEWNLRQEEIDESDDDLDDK
ARFGAP1 inhibitor – inhibitors of rat ARFGAP1 GAP activity, primary screen, biochemical, fluorescence polarization, GDP tracer; ADP-ribosylation factor GTPase-activating protein 1 (Rattus norvegicus), Q62848; Arfgap1-stimulated ARF1 GTP hydrolysis, GDP FP detection; inhibition, % at 16.5 µM; actives 0.26% (n = 360,000); AID 651572, 2012;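 active = inhibition above a per-plate limit, mean inhibition of low control wells plus 3 SD, cut at about 25% in these data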
Target sequence (Q62848 1-136 limits assumed): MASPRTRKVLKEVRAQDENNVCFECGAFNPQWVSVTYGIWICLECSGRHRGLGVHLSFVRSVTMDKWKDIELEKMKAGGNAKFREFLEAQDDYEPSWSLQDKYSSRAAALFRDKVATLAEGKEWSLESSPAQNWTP
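System: truncated rat Arfgap1 GAP domain / Medium: HEPES-based buffer, pH 7.5 / Also added: N-terminally truncated human ARF1-GTP substrate / Incubation: enzyme reaction 120 min at 25 °C after 20 min preincubation / Measured by: FP of antibody-bound GDP Alexa 633 tracer, ex 620/em 688 nm / Replicates: singlicate, each compound tested once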
esBAF inh – Bmi1 luciferase reporter increase in mESCs, primary screen, esBAF inhibitor project, mouse ES cells, Bmi1 luciferase knock-in, single point | 24 h; 100% = twice the neutral-well signal | reporter increase, % at 12.5 µM | AID 602393, 2012 | actives 2% (n = 350,000); in the data active = activation above about 40%;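 also: a rise in the Bmi1 reporter signal indicates esBAF inhibition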
SMARCA2 act – SMARCA2 (BRM) function activators, primary screen, cell-based, luminescence, high throughput; actives 1% (n = 370,000); activation, % at 9.1 µM; MG213 cells, MMTV-luciferase reporter, dexamethasone, overnight; AID 652017, 2013; in the data active = activation above about 7.8%
ASAP1 GAP conf – ASAP1 GAP activity inhibitors, confirmation, biochemical, fluorescence polarization, human, triplicate; actives 37% (n = 620); inhibition, % at 16.5 µM; ASAP1-stimulated Arf1 GTPase, GDP fluorescence polarization; shares compounds with ASAP1 GAP inh;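 active = mean inhibition over triplicates exceeds the hit threshold derived for the earlier primary screening run, cut at about 25% in these data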
ARFGAP1 confirm – ARFGAP1 inhibitor hit confirmation, biochemical, fluorescence polarization, triplicate; shares compounds with ARFGAP1 inhibitor; inhibition, % at 16.5 µM; actives 30% (n = 890); ARFGAP1-stimulated ARF1 GTP hydrolysis, GDP tracer FP;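 active = average inhibition over triplicates above the hit cutoff set in the earlier primary screen, cut at about 25% in these data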
SMARCA2 act conf – SMARCA2 (BRM) function activators, confirmation, cell-based, luminescence, triplicate. shares compounds with SMARCA2 act. actives 30% (n = 3,500). activation, % at 9.1 µM. AID 652260, 2013. MG213 cells, MMTV-luciferase with dexamethasone, overnight; MG213 cells expressing E1A, Rb sequestered; DMSO wells 0%, reference activator 100%;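 active = activation above its plate's cutoff, the mean activation of tested wells plus 3 SD, cut at about 7.9% in these data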
GAL4-VP16 Luc – GAL4-VP16 luciferase reporter activation, counter-screen for SMARCA2 (BRM) activator project, cell-based, pG5luc, luminescence, high throughput. activation, % at 9.1 µM. actives 41% (n = 3,500). HEK293 GAL4-VP16 pG5luc reporter; scaled: DMSO wells 0%, SAHA wells 100%. AID 686939, 2013. shares compounds with SMARCA2 act;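 active = activation above the solvent-only control well mean plus 3 SD, averaged across control plates, cut at about 5.2% in these data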
Of the large screens only hits and unclear results are named; the others gave an inactive call (follow-up assays come after a bar, where shown). Hits are enriched below; roughly 2.6% of the tested compounds scored in any of these assays.

C[C@@H]1CN([C@@H](C)CO)C(=O)Cc2cc(NC(=O)C3CCCCC3)ccc2O[C@@H]1CN(C)C(=O)Nc1ccc(F)cc1	none (no result: ASAP1 GAP inh, ARFGAP1 inhibitor, SMARCA2 act)
COc1ccc(S(=O)(=O)Nc2ccc3c(c2)C(=O)N([C@H](C)CO)C[C@H](C)[C@@H](CN(C)S(=O)(=O)c2c(C)noc2C)OCCCC[C@H](C)O3)cc1	none (no result: ASAP1 GAP inh, ARFGAP1 inhibitor, SMARCA2 act)
Cc1ccccc1NC(=O)Cc1nc(COC(=O)c2cc([N+](=O)[O-])ccc2N)cs1	ARFGAP1 inhibitor 29.1 | ARFGAP1 confirm inactive
CC1CC(C)CN(S(=O)(=O)CC23CCC(CC2=O)C3(C)C)C1 (stereo not drawn)	ARFGAP1 inhibitor 24.7 | ARFGAP1 confirm inactive
Cc1ccc(OCC(=O)Oc2cccc(C)c2)cc1	ARFGAP1 inhibitor 25.9 (no result: esBAF inh) | ARFGAP1 confirm inactive
OCCOCCNc1ncnc2sc(-c3ccccc3)cc12	ARFGAP1 inhibitor 35.9 | ARFGAP1 confirm inactive
O=C(C[C@H]1CC[C@@H](NC(=O)NC2CCCCC2)[C@@H](CO)O1)NCc1ccc(F)cc1	none (no result: ASAP1 GAP inh, ARFGAP1 inhibitor, SMARCA2 act)
CCCC(=O)N1CCCC1(C)C(=O)Nc1ccc(-n2cccc2)cc1 (stereo not drawn)	ARFGAP1 inhibitor 24.6 | ARFGAP1 confirm inactive
COc1cc2c3nnc(-c4ccccc4)c-3cn(Cc3ccccc3F)c2cc1OC	ASAP1 GAP inh 58.5, ARFGAP1 inhibitor 36.2, SMARCA2 act 9.9 (no result: esBAF inh) | ASAP1 GAP conf 116.2 | ARFGAP1 confirm 36.3 | SMARCA2 act conf 17.6 | GAL4-VP16 Luc inactive
O=C(NC(=S)Nc1ccccc1O)c1ccc(-c2ccc(Cl)cc2)o1	none
CCOC(=O)Cc1csc(NC(=O)CSc2ncnc3c2cnn3-c2ccccc2Cl)n1	ARFGAP1 inhibitor 35.1 | ARFGAP1 confirm inactive
Cn1c(C(=O)Nc2ccccc2)cc2sccc21	ASAP1 GAP inh 30.6, SMARCA2 act 9.2 | ASAP1 GAP conf inactive | SMARCA2 act conf 8.7 | GAL4-VP16 Luc 7.2
O=C(C[C@H]1CC[C@H]2[C@@H](COC[C@H](O)CN2Cc2cccc(-c3ccncc3)c2)O1)N1CCOCC1	none (no result: ASAP1 GAP inh, ARFGAP1 inhibitor, SMARCA2 act)
COC(=O)C1=C(C)N(Cc2cccc(C(F)(F)F)c2)C(=NCc2ccccc2C(F)(F)F)NC1c1cccc(F)c1 (stereo not drawn)	ARFGAP1 inhibitor 26.5 (no result: esBAF inh) | ARFGAP1 confirm inactive
COc1ccc(NC2=C(NCCO)C(=O)c3ccccc3C2=O)cc1	ARFGAP1 inhibitor 28.4 (no result: esBAF inh) | ARFGAP1 confirm inactive
C[C@@H]1CN([C@@H](C)CO)C(=O)c2c(c3ccccc3n2C)-c2ccccc2CO[C@@H]1CN(C)C(=O)c1ccc(F)cc1	none (no result: ASAP1 GAP inh, ARFGAP1 inhibitor, SMARCA2 act)
CCOc1ccc2oc(C(=O)OCC(=O)N3CC(C)OC(C)C3)c(C)c2c1 (stereo not drawn)	ARFGAP1 inhibitor 25.5 | ARFGAP1 confirm 33.2
O=C(C[C@H]1C=C[C@H](NS(=O)(=O)c2ccccc2)[C@H](CO)O1)NCCN1CCCCC1	none (no result: ASAP1 GAP inh, ARFGAP1 inhibitor, SMARCA2 act)
CO[C@H]1CC[C@@H]2CCOc3c(C#N)cccc3C(=O)N(C)[C@@H](C)C(=O)N(C)C[C@H]1O2	none (no result: ASAP1 GAP inh, ARFGAP1 inhibitor, SMARCA2 act)
Cc1ccc(S(=O)(=O)N(C)C[C@@H]2Oc3ccc(NC(=O)Cc4ccccc4)cc3CC(=O)N([C@@H](C)CO)C[C@H]2C)cc1	none (no result: ASAP1 GAP inh, ARFGAP1 inhibitor, SMARCA2 act)
Cc1cccc(OCC(=O)OC2CCN(C)CC2)c1	ARFGAP1 inhibitor 26.4 | ARFGAP1 confirm inactive
CN(C)S(=O)(=O)c1ccc(C(=O)N(c2ccccn2)c2ccccn2)cc1	ARFGAP1 inhibitor 30.6 | ARFGAP1 confirm inactive
O=C(O)C[C@@H]1C[C@H]2c3cc(NC(=O)NC4CCCCC4)ccc3O[C@H]2[C@@H](CO)O1	none (no result: ASAP1 GAP inh, ARFGAP1 inhibitor, SMARCA2 act)
COc1ccc(-c2cnc3c(c2)C(=O)N([C@H](C)CO)C[C@H](C)[C@@H](CN(C)S(C)(=O)=O)O3)cc1	none (no result: ASAP1 GAP inh, ARFGAP1 inhibitor, SMARCA2 act)
COC(=O)C[C@H]1CC[C@H]2[C@@H](COc3ccc(NC(=O)C4CCOCC4)cc3C(=O)N2C)O1	none (no result: ASAP1 GAP inh, ARFGAP1 inhibitor, SMARCA2 act)
CNC(=O)c1ccc2snnc2c1	none
Cc1noc(C)c1S(=O)(=O)Nc1ccc2c(c1)C(=O)N([C@H](C)CO)C[C@H](C)[C@H](CN(C)C(=O)c1ccccc1)OCCCC[C@@H](C)O2	none (no result: ASAP1 GAP inh, ARFGAP1 inhibitor, SMARCA2 act)
Cc1c(O)ccc2c(O)c(NC(=O)c3ccc4c(c3)CCC(C)(C)O4)c(=O)oc12	ARFGAP1 inhibitor 39.6 (no result: esBAF inh) | ARFGAP1 confirm inactive
CCCCCCCCN1C(=O)[C@H](CC(=O)NCc2ccccc2)C[C@@]2(C(=O)OCC)CCC=C12	ARFGAP1 inhibitor 28 (no result: esBAF inh) | ARFGAP1 confirm inactive
O=C(N/N=C/C=C\c1ccccc1[N+](=O)[O-])c1cc(-c2ccc3ccccc3c2)n[nH]1	ARFGAP1 inhibitor 30 | ARFGAP1 confirm inactive
O=C1N=C(N2CCCCC2)S/C1=C\c1ccc(Br)cc1	none
CCOCCCNc1nc2ccccc2[nH]1	none
O=C(CNS(=O)(=O)c1ccc(Br)cc1)N1CCN(c2ccc(F)cc2)CC1	ARFGAP1 inhibitor 27.7 | ARFGAP1 confirm inactive
C=CCc1cc(Cl)ccc1OCCOCCNCCOC	none
Cc1ccc(N2C(=O)CC(Sc3nc(C)cc(C)n3)C2=O)cc1 (stereo not drawn)	ARFGAP1 inhibitor 24.9 | ARFGAP1 confirm inactive
COc1ccc(Cl)cc1NC(=O)c1cc(-c2cc(C)ccc2O)n[nH]1	none
CC(=O)c1cccc(NC(=O)CN(C)Cc2ccc(OC(F)F)cc2)c1	ARFGAP1 inhibitor 42 | ARFGAP1 confirm inactive
COc1ccc([N+](=O)[O-])cc1CN1CCN(c2ncc(Cc3ccccc3)cn2)CC1	ARFGAP1 inhibitor 26.2 (no result: esBAF inh) | ARFGAP1 confirm inactive
Oc1oc(-c2ccccc2)nc1/C=N/c1ccccn1	none
C[C@H]1CN([C@@H](C)CO)C(=O)c2cc(-c3ccncc3)cnc2O[C@H]1CN(C)C(=O)c1ccncc1	none (no result: ASAP1 GAP inh, ARFGAP1 inhibitor, SMARCA2 act)
CSCCC(NC(=O)OCc1ccccc1)C(=O)NCc1cccnc1 (stereo not drawn)	ARFGAP1 inhibitor 25 | ARFGAP1 confirm inactive
O=C(C[C@H]1CC[C@H]2[C@@H](COC[C@H](O)CN2C(=O)c2cnccn2)O1)NCc1ccccc1	none (no result: ASAP1 GAP inh, ARFGAP1 inhibitor, SMARCA2 act)
CC(=O)N1CCc2c(sc(NC(=O)CN3C(=O)c4ccccc4C3=O)c2C(N)=O)C1	none
COc1ccc(-c2[nH]ncc2/C=N/NC(=O)c2cccc([N+](=O)[O-])c2)cc1OC	ARFGAP1 inhibitor 25.5 | ARFGAP1 confirm 52.1
CO[C@H]1CN(C)C(=O)c2cc(NC(=O)NC(C)C)ccc2OC[C@@H](C)N(C(=O)C2CCC2)C[C@H]1C	none (no result: ASAP1 GAP inh, ARFGAP1 inhibitor, SMARCA2 act)
